Measured values from ChEMBL document CHEMBL4513216, “Probing the Open Global Health Chemical Diversity Library for Multistage-Active Starting Points for Next-Generation Antimalarials” (ACS Infect Dis, 2020).

Test: Toxicity liver stage against HepG2, at 10uM
Assay type: cell-based
Design: test concentration 10 uM, cell line HepG2-A16-CD81EGFP
Conditions: human, HepG2-A16-CD81EGFP cells; read-out: INHIBITION
Method in brief: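 Uninfected HepG2-A16-CD81EGFP cells, 3 × 10^3 per well, 1536-well, plated on prespotted compound at 10 μM final, parasite-free screening media added to match infected plates; puromycin 10 μM positive, DMSO 0.5% negative; run in parallel with 48 h PbLuc assay at 37 °C, 5% CO2; viability by CellTiter-Glo luminescence, normalized to controls.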

Row | Compound | cytotoxicity at 10 µM [%]
1 | CC(C)c1noc([C@@H]2Cc3[nH]cnc3CN2C(=O)Nc2ccccc2)n1 | 0.0515
2 | O=C1N[C@@H]2CCN(C(=O)N3CCOCC3)[C@@H]2C(=O)N1Cc1ccccc1 | -3.36
3 | Cc1nn2cnnc2c(C)c1CCC(=O)Nc1nnc(C2CC2)s1 | -2.89
4 | CCc1cnc2c(c1Nc1cccc(OC)c1)c(=O)n(C)c(=O)n2C | 12.6
5 | O=C(CC1CC1)N1CCC2(CC1)C(=O)NCCN2Cc1ccccc1 | -3.33
6 | O=C(NCc1ccccc1)N1C[C@H]2CCN[C@H]2C1 | -5.54
7 | O=C1COC2(CCN(C(=O)c3cnccn3)CC2)CN1CC1CC1 | -16
8 | Cc1nc(N2CCCC2)nc2c1CN(C(=O)c1ccco1)CC2 | 5.29
9 | CN(C)C(=O)c1nc2c(n1C)CCN(Cc1ccccc1)C2 | 7.83
10 | Cc1nc([C@H]2C[C@H]3CN(C(=O)c4cc(C)c(C)s4)CC[C@@H]3O2)no1 | 0.732
11 | O=C1COC2(CCN(Cc3ccncc3)CC2)CN1CC1CC1 | -3.84
12 | Cc1cc2nc(SCC(=O)N3CCOCC3)n(CC(C)C)c(=O)c2[nH]1 | 1.36
13 | COCC1CC2(CCN(C(=O)c3cccn3C)CC2)CN1C(C)C (stereo not given) | -14.2
14 | CN1CCN(C(=O)[C@@H]2CCO[C@@H]3CCN(c4ncccn4)C[C@@H]32)CC1 | -4.96
15 | Cc1cc(C(=O)NCC2COCc3c(C)nnn3C2)no1 (stereo not given) | -7.32
16 | O=C1CCC(c2nc(C3CCN(C(=O)Cc4cccs4)CC3)no2)N1 (stereo not given) | -2.83
17 | COc1ccc2c(c1)NC(C1CCN(C(=O)C3CC3)CC1)NS2(=O)=O (stereo not given) | 0.0454
18 | CCCC(=O)N1CCC(Cc2ccccc2-c2ccccc2)(C(N)=O)C1 (stereo not given) | -23.6
19 | CC(=O)c1ccc(-c2cc(C(F)(F)F)cc(N(C)C)n2)cc1 | 4.02
20 | Cc1cc(NC(=O)c2ccc(C)c(F)c2)[nH]n1 | -42.1
21 | CCc1nsc(N2CCn3c(nnc3-c3ccccc3)C2)n1 | 3.67
22 | O=C(c1cccnc1N1CCCC1)N1CCOC(c2ccccc2)C1 (stereo not given) | 3.13
23 | CC(NC(N)=O)C(=O)NCc1ccc(Br)c(F)c1 (stereo not given) | 7.97
24 | c1csc(-c2noc(C3CCCOC3)n2)c1 (stereo not given) | 7.39
25 | O=C(Nc1cnn(Cc2ccc(Cl)cc2)c1)N1CCCC1CO (stereo not given) | -1.13
26 | Cc1ccccc1C(NC(=O)NCC1(CO)CC1)C1CC1 (stereo not given) | -7.16
27 | COCC(=O)N1CCN(c2ccc(C(=O)OC)cc2)CC1C (stereo not given) | -14.2

Row | Compound | cytotoxicity at 10 µM [%]
28 | O=C(Nc1ccc(CN2CCOCC2)cc1)c1nccn2ccnc12 | -8.3
29 | COc1cc(Cl)c(C)cc1NC(=O)CCNc1ccc(C#N)cn1 | 0.423
30 | CCCNC(=O)CC1OCCc2ccsc21 (stereo not given) | -1.5
31 | COc1cccc(CCC(=O)N2CCN(Cc3noc(C)n3)CC2)c1 | 3.09
32 | CCC(C)Sc1nncn1-c1ccc(OC)nc1 (stereo not given) | -1.35
33 | COC(=O)c1cc(OC)c(OC)cc1NCc1c(C)noc1C | 4
34 | CS(=O)(=O)NCC1CCCN(C(=O)Nc2cccc3ccccc23)C1 (stereo not given) | -139
35 | CN1CCCN(c2nc(C3CC3)ns2)CC1 | -3.23
36 | CCC1CN(c2cnn(C)c(=O)c2Br)CCO1 (stereo not given) | -5.09
37 | O=C(Cc1csc(N2CCNC2=O)n1)NCC1(c2ccccc2)CC1 | -123
38 | CCOc1ccc(NC2CCN(C)C2=O)cn1 (stereo not given) | -3.7
39 | CC(C)(CNc1cn[nH]c(=O)c1Cl)c1ccc2c(c1)OCO2 | 6.67
40 | O=C(CNC(=O)C1CC1)NCC(F)(F)F | -5.82
41 | CN(C)C(=O)Cn1ccc2cc(NC(=O)N3CCOCC3)ccc21 | 6.35
42 | Cc1ccc(CC(=O)N2CCN(C(C)c3ccccc3F)CC2)cn1 (stereo not given) | -9.75
43 | COc1ccc(-c2nnc(SCC(=O)NCC(C)C)[nH]2)c(OC)c1 | -6.73
44 | CCc1nnc2n1CCN(C(=O)c1ccc3nc(C)c(C)nc3c1)C2 | -10.9
45 | Cc1nn(CC(=O)N2CCCCC2Cn2cccn2)c(C)c1Cl (stereo not given) | 2.35
46 | Cc1ccoc1C(=O)N1C[C@H](OCC2CC2)[C@H]2OCCC[C@H]21 | 2.89
47 | CC(C)Cc1nc(CN(C)c2cc(C(C)C)nc3ccnn23)no1 | 3.61
48 | Cc1ccccc1CN1C[C@@H](CN(C)CCO)[C@@H](CO)C1 | -1.03
49 | Cc1cccn2c(CC(=O)N3CCC(Oc4ncccn4)CC3)cnc12 | 6.78
50 | COCCN1CCCC2(CCN(c3nc(C)nc4c3CCC4)C2)C1=O (stereo not given) | -11.4
51 | Cc1ccc2[nH]c(CN(C)Cc3n[nH]c4c3CCC4)nc2c1 | 4.85
52 | CC(=O)NCC(=O)N1CCCC(C(=O)c2ccc(C(C)(C)C)cc2)C1 (stereo not given) | 5.78
53 | Nc1cc(C(=O)N2CCC3(CC2)Nc2ccccc2NC3=O)ccn1 | 6.13
54 | O=S(=O)(c1ccc(-c2cnco2)cc1)N1CCCC(O)(CO)CC1 (stereo not given) | 1.72

Row | Compound | cytotoxicity at 10 µM [%]
55 | Cc1nc(NCC(O)CN2CCCCCC2)c2c(C)nn(C)c2n1 (stereo not given) | -2.86
56 | CC(C)(O)CCc1cccc(C(=O)N[C@@H](CO)C(N)=O)c1 | 4.76
57 | CCOc1ccccc1-n1c(C2CC(=O)N(C)C2)n[nH]c1=O (stereo not given) | 2.48
58 | COc1cccc(-c2noc(-c3ccc(NCC4CC4)nc3)n2)c1OC | 6.65
59 | CC(C)N1CCCC2(CCN(C(=O)CCCn3cncn3)C2)C1=O (stereo not given) | -11.1
60 | CC(C)Cc1cc(NC(=O)c2cc(Cl)c[nH]2)n(C)n1 | -7.94
61 | Cc1ccc(C(C)N(C)Cc2nc3c(cnn3C)c(=O)[nH]2)s1 (stereo not given) | -4.31
62 | CC(NC(=O)CCC(=O)c1cccs1)c1nnc2n1CCC2 (stereo not given) | -15.1
63 | CC(C)c1ccc(OCC(=O)NS(=O)(=O)c2cccnc2)cc1 | -5.19
64 | CC(C)c1noc(CCCC(=O)NC(C)c2ccccn2)n1 (stereo not given) | -4.36
65 | Cn1ccnc1CNCC1CCCN1c1cccnn1 (stereo not given) | -11.3
66 | O=C(c1cnc(-c2ccccn2)s1)N1CCCC(n2cccn2)C1 (stereo not given) | -11.9
67 | COc1ccc(CNCC(C)Oc2ccccn2)cc1 (stereo not given) | -2.7
68 | CN(C)[C@@H]1CCN(c2ncccn2)[C@H]1Cc1cccnc1 | -3.9
69 | O=C(CN1CC(c2nc(-c3ccco3)no2)C1)NCc1ccc(F)cc1 | -5.07
70 | CCn1cc2c(n1)CN(C(=O)c1ccncc1)CC2COCC1CC1 (stereo not given) | -2.37
71 | NC(=O)c1ccc(CNC2CC2)cc1 | 8.57
72 | Cc1ccc(C(=O)N2Cc3c(CN4CCCCC4)nn(C)c3C2)cc1F | -4.15
73 | CN1CCN(C(=O)[C@H]2C[C@@H]3CCN(c4ncc(F)cn4)C[C@@H]3O2)CC1 | -6.69
74 | Cc1nnc([C@@H]2CC[C@@H]3[C@@H](CCN3Cc3ccccn3)O2)o1 | 11.3
75 | O=C(c1ccsc1)N1CCO[C@@H]2CN(Cc3ccccn3)CC[C@@H]2C1 | -123
76 | Cc1cc(C(=O)N2CCC3(CC2)CC(c2cccnc2)C(=O)N3)no1 (stereo not given) | -133
77 | COCC1CN(C(=O)c2ccco2)Cc2cn(C)nc21 (stereo not given) | 9.08
78 | Cc1ccc(CN2CCc3ncnc(C4CCOC4)c3CC2)s1 (stereo not given) | -0.827
79 | CCc1ccc(NC(=O)N2C[C@@H]3C[C@H](C(=O)NC(C)C)[C@H](C2)O3)cc1 | -1.67
80 | CCn1ncc(-c2nc3c[nH]n(CC)c-3n2)c1C | 2.13
